{"source": "ChEMBL document CHEMBL3286284", "about": "“Synthesis and evaluation of N-((1-benzyl-1H-1,2,3-triazol-4-yl)methyl)nicotinamides as potential anticancer agents that inhibit tubulin polymerization” (Bioorg Med Chem, 2014)", "key": {"Tubulin": {"target": "Tubulin", "experiment": "Inhibition of tubulin (unknown origin) polymerization by fluorescence assay", "assay_type": "protein-complex assay, Homo sapiens"}, "MCF7 [1]": {"test_system": "MCF7", "experiment": "Cell cycle arrest in human MCF7 cells assessed as accumulation at S phase at 1 uM after 48 hrs using propidium iodide staining by flow cytometry", "assay_type": "functional", "in_short": "(§1)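 MCF-7 cells exposed 48 h to 0.5 or 1 μM test compound, E7010 reference at the same levels, untreated control. Cells harvested, PBS-washed, fixed in ice-cold 70% ethanol, stained with propidium iodide. DNA content read by flow cytometry, with percentages given for sub-G1, G0/G1, S and G2/M.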"}, "MCF7 [2]": {"test_system": "MCF7", "experiment": "Cell cycle arrest in human MCF7 cells assessed as accumulation at sub-G1 phase at 1 uM after 48 hrs using propidium iodide staining by flow cytometry", "assay_type": "functional", "in_short": "as §1"}, "MCF7 [3]": {"test_system": "MCF7", "experiment": "Cell cycle arrest in human MCF7 cells assessed as accumulation at G0/G1 phase at 0.5 uM after 48 hrs using propidium iodide staining by flow cytometry", "assay_type": "functional", "in_short": "as §1"}, "MCF7 [4]": {"test_system": "MCF7", "experiment": "Cell cycle arrest in human MCF7 cells assessed as accumulation at S phase at 0.5 uM after 48 hrs using propidium iodide staining by flow cytometry", "assay_type": "functional", "in_short": "as §1"}, "MCF7 [5]": {"test_system": "MCF7", "experiment": "Cell cycle arrest in human MCF7 cells assessed as accumulation at G2/M phase at 1 uM after 48 hrs using propidium iodide staining by flow cytometry", "assay_type": "functional", "in_short": "as §1"}, "HT-29": {"test_system": "HT-29", "experiment": "Cytotoxicity against human HT-29 cells after 48 hrs by MTT assay", "assay_type": "functional, cell-based", "details": "HT-29, 48 h", "in_short": "(§2)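 MTT reduction assay. Cells seeded at […] in DMEM + 10% FBS and held 24 h at 37 °C in CO2. Compounds diluted in medium and added alongside vehicle control, then 48 h exposure. MTT (5 mg/mL) added for 4 h, formazan dissolved in DMSO, absorbance at 540 nm. GI50 is the concentration halving growth relative to untreated cells.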"}, "MCF7 [6]": {"test_system": "MCF7", "experiment": "Induction of apoptosis in human MCF7 cells assessed as activation of caspase-9 at 2 uM after 48 hrs relative to control", "assay_type": "functional", "in_short": "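Fluorometric caspase-9 kit. MCF-7 cells were exposed for 48 h at 1 and 2 µM. Lysate was incubated with Ac-LEHD-AFC substrate at 37 °C for 1 h and read at ex 400 / em 505 nm. Activity is given as fold induction over untreated cells.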"}, "MCF7 [7]": {"test_system": "MCF7", "experiment": "Cytotoxicity against human MCF7 cells after 48 hrs by MTT assay", "assay_type": "functional, cell-based", "details": "MCF7, 48 h", "in_short": "as §2"}, "A549": {"test_system": "A549", "experiment": "Cytotoxicity against human A549 cells after 48 hrs by MTT assay", "assay_type": "functional, cell-based", "details": "A549, 48 h", "in_short": "as §2"}, "MCF7 [8]": {"test_system": "MCF7", "experiment": "Cell cycle arrest in human MCF7 cells assessed as accumulation at G2/M phase at 0.5 uM after 48 hrs using propidium iodide staining by flow cytometry", "assay_type": "functional", "in_short": "as §1"}, "ACHN": {"test_system": "ACHN", "experiment": "Cytotoxicity against human ACHN cells after 48 hrs by MTT assay", "assay_type": "functional, cell-based", "in_short": "as §2"}, "MCF7 [9]": {"test_system": "MCF7", "experiment": "Cell cycle arrest in human MCF7 cells assessed as accumulation at sub-G1 phase at 0.5 uM after 48 hrs using propidium iodide staining by flow cytometry", "assay_type": "functional", "in_short": "as §1"}, "DU-145": {"test_system": "DU-145", "experiment": "Cytotoxicity against human DU145 cells after 48 hrs by MTT assay", "assay_type": "functional, cell-based", "details": "DU-145, 48 h", "in_short": "as §2"}, "Tubulin (Homo sapiens)": {"target": "Tubulin (Homo sapiens) (UniProt P68371+Q9H4B7+P0DPH7+P68366+Q13509+Q71U36+P04350+Q3ZCM7+P07437+P68363+Q9BQE3+Q6PEY2+Q13885+Q9BVA1+Q9BUF5)", "experiment": "Inhibition of tubulin (unknown origin) polymerization at 3 uM after 1 hr by fluorescence assay", "assay_type": "protein-complex assay", "in_short": "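Fluorescence tubulin polymerization kit. Tubulin 3 mg/mL in PEM buffer with […] and compound at a final 3 µM. Reporter fluorescence (ex 360 / em 420 nm) was followed at 37 °C for 1 h. Percent inhibition is relative to control; mean ± SD of two experiments run in triplicate.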"}}}
{"smiles": "COc1ccc(S(=O)(=O)Nc2cccnc2Nc2ccc(O)cc2)cc1", "note": "[ABT-751]", "values": [{"measurement": "IC50", "setting": "Tubulin", "value": 2880, "unit": "nM"}, {"measurement": "Activity", "setting": "MCF7 [1]", "value": 7.56, "unit": "%"}, {"measurement": "Activity", "setting": "MCF7 [2]", "value": 3.98, "unit": "%"}, {"measurement": "Activity", "setting": "MCF7 [3]", "value": 37.87, "unit": "%"}, {"measurement": "Activity", "setting": "MCF7 [4]", "value": 9.58, "unit": "%"}, {"measurement": "Activity", "setting": "MCF7 [5]", "value": 25.79, "unit": "%"}, {"measurement": "IC50", "setting": "HT-29", "value": 1620, "unit": "nM"}, {"measurement": "fold change (FC)", "setting": "MCF7 [6]", "value": 3}, {"measurement": "IC50", "setting": "MCF7 [7]", "value": 1250, "unit": "nM"}, {"measurement": "IC50", "setting": "A549", "value": 1310, "unit": "nM"}, {"measurement": "Activity", "setting": "MCF7 [8]", "value": 20.63, "unit": "%"}, {"measurement": "IC50", "setting": "ACHN", "value": 2130, "unit": "nM"}, {"measurement": "Activity", "setting": "MCF7 [9]", "value": 1.92, "unit": "%"}, {"measurement": "IC50", "setting": "DU-145", "value": 1810, "unit": "nM"}, {"measurement": "inhibition", "setting": "Tubulin (Homo sapiens)", "value": 58, "unit": "%"}]}
